The target in experiment [1] is T1, Beta-2 adrenergic receptor (Homo sapiens, UniProt P07550). Description: Displacement of [3H]dihydroalprenolol from beta2-adrenoceptor after 90 mins by liquid scintillation counting. Background: Loss of bound radioactivity is the signal in a displacement assay; it reports binding, not function.
Target sequence in this assay (P07550 whole entry): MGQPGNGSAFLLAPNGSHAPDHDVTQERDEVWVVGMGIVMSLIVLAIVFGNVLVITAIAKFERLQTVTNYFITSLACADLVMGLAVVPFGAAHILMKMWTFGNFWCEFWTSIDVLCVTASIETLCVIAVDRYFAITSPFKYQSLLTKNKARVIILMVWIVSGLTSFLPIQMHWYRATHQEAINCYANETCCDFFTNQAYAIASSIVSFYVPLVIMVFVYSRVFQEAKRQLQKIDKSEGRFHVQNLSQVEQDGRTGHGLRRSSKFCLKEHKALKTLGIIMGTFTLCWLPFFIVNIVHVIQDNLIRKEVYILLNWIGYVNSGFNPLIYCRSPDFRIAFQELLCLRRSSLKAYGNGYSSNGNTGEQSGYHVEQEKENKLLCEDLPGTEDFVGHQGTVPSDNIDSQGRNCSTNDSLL
For experiment [2], the target named is Beta-1 adrenergic receptor (Homo sapiens, UniProt P08588). Kind of experiment: Agonist activity at recombinant human beta1-adrenoceptor expressed in whole cells assessed as cAMP accumulation by homogeneous radioimmunoassay. It counts as functional, cell-based. (In general: cAMP levels reflect the balance of adenylyl cyclase and phosphodiesterase activity.)
Sequence of Beta-1 adrenergic receptor (P08588 whole entry): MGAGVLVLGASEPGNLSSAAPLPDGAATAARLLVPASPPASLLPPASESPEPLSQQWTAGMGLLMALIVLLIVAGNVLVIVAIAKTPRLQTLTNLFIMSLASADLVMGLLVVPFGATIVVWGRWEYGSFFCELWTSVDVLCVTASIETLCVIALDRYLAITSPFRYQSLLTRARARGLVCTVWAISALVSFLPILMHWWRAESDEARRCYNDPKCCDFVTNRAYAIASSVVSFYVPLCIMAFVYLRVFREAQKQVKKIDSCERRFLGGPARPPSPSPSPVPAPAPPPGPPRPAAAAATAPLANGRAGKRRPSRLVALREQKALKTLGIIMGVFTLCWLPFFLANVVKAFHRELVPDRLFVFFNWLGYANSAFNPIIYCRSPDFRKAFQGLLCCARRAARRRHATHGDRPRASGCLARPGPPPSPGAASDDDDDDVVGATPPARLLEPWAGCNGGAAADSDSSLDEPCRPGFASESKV

The target in experiment [3] is T1, Beta-2 adrenergic receptor. Kind of experiment: Agonist activity at recombinant human beta2-adrenoceptor expressed in whole cells assessed as cAMP accumulation by homogeneous radioimmunoassay. It counts as functional, cell-based.
Target sequence in this assay (P07550 whole entry): as the sequence (P07550 whole entry) above
Experiment [4] addresses T1, Beta-2 adrenergic receptor. Kind of experiment: Agonist activity at beta2-adrenoceptor endogenously expressed in human BEAS-2B cells assessed as cAMP accumulation by homogeneous radioimmunoassay. Type of experiment: functional, cell-based.
Target sequence in this assay (P07550 whole entry): as above
In experiment [5] the target is T1, Beta-2 adrenergic receptor. Description: Ratio of pEC50 for recombinant human beta2-adrenoceptor expressed in whole cells to pEC50 for beta2-adrenoceptor endogenously expressed in human BEAS-2B cells. Type of experiment: cell-based. Put shortly:
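cAMP accumulation was measured by homogeneous radioimmunoassay (Flashplate) in two systems: whole cells overexpressing cloned human β2-adrenoceptor, and BEAS-2B human bronchial epithelial cells with endogenous β2-adrenoceptor. Potency was taken from each, and intrinsic activity from BEAS-2B.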
Target sequence in this assay (P07550 whole entry, looked up): as the sequence (P07550 whole entry) above

A further experiment is filed under the species Homo sapiens. Kind of experiment: Selectivity ratio of pEC50 for recombinant human beta2-adrenoceptor to pEC50 for human beta1-adrenoceptor. The gist of the method:
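Agonist stimulation of cAMP accumulation was measured by homogeneous radioimmunoassay (Flashplate) in whole cells overexpressing cloned human β2- or β1-adrenoceptor. Selectivity was calculated as the ratio of agonist EC50 potencies at the two subtypes.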

For experiment [6], the system named is Cavia porcellus. Kind of experiment: Bronchoprotective activity in Ach-stimulated guinea pig assessed as reduction in pulmonary resistance at 30 ug/mL administered via nebulization measured at 48 hrs post-dosing by head-out plethysmography. Type of experiment: functional, organism-based. The gist of the method:
(§1)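 Guinea pigs dosed by nebulization, with water as control. Pulmonary resistance was measured in anesthetized, spontaneously breathing animals by head-out plethysmography. Bronchoconstriction was induced with increasing intravenous acetylcholine doses. The read-out was PD2, the ACh dose needed to double baseline resistance.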

The test system of experiment [7] is Cavia porcellus. Kind of experiment: Bronchoprotective activity in Ach-stimulated guinea pig assessed as reduction in pulmonary resistance at 30 ug/mL administered via nebulization measured after 1.5 hrs by head-out plethysmography. It counts as functional, organism-based. Put shortly:
as §1

Experiment [8] deals with Cavia porcellus. Kind of experiment: Bronchoprotective activity in Ach-stimulated guinea pig assessed as reduction in pulmonary resistance at 300 ug/mL administered via nebulization measured after 24 hrs by head-out plethysmography. Type of experiment: functional, organism-based.

Active and inactive are the calls of the source. The calls are words filed in the database; no cut-off is given here.

As a reminder, the IC50 is the concentration that inhibits the measured activity by half. Low values mean greater potency, high ones weaker potency. Broadly, the EC50 is the concentration at which the effect is half-maximal.

Regarding `OCc1cc(C(O)CN[C@H]2CC[C@H](NCC(O)c3ccc(O)c(CO)c3)CC2)ccc1O` (some centres not stated), in experiment [1], the IC50 is 5010 nM.

On to `OCc1cc([C@@H](O)CNCCc2ccc(NC[C@@H](O)c3ccccc3)cc2)ccc1O` (mixture of isomers), for which the EC50 in experiment [2] was 251 nM; in experiment [3] it was 0.316 nM; in [4] it was 3.98 nM. In addition, in experiment [5], the Ratio stood at 10. Turning to `OCc1cc(C(O)CNC2Cc3ccc(NCC(O)c4ccccc4)cc3C2)ccc1O` (configuration not stated), the EC50 in experiment [3] was 5.01 nM. `Nc1c(Cl)cc([C@@H](O)CNCCc2ccc(NC[C@H](O)c3ccccc3)cc2)cc1Cl`: the EC50 in experiment [3] is 0.398 nM. Regarding `CC(C)(C)c1ccc(C(O)CNc2ccc(CCNCC(O)c3ccc(O)c(CO)c3)cc2)cc1` (configuration not stated), in experiment [3], the half-maximal effective concentration (EC50) was 50.1 nM. Same read-out and setting: under `CN(CC(O)c1ccccc1)c1ccc(CCNCC(O)c2ccc(O)c(CO)c2)cc1` (configuration not stated) stands 2 nM. `CC(C)(CNCC(O)c1ccc(O)c(CO)c1)CNCC(O)c1ccc(O)c(CO)c1` (configuration not stated): the IC50 in experiment [1] was 251000 nM.

On to `OC(CNCCc1ccc(NCC(O)c2ccccc2)cc1)c1ccccc1` (configuration not stated), for which the IC50 in experiment [1] was 251 nM. This IC50 is about 1000-fold lower than that of the molecule before. In the case of `CC(C)(Cc1ccc(NCC(O)c2ccccc2)cc1)NCC(O)c1ccc(O)c(CO)c1` (configuration not stated), the EC50 in [3] is 0.316 nM. For the molecule `OCc1cc(C(O)CNCc2ccc(CNCC(O)c3ccc(O)c(CO)c3)cc2)ccc1O` (configuration not stated), the IC50 in experiment [1] was 50100 nM. That is a double-digit micromolar value. In turn, `OCc1cc(C(O)CNCCc2ccc(NCC(O)c3ccc(O)c(CO)c3)cc2)ccc1O` (configuration not stated) gave an IC50 in [1] of 251 nM. In turn, `OCc1cc(C(O)CNCC2CCCC(CNCC(O)c3ccc(O)c(CO)c3)C2)ccc1O` (configuration not stated) showed an IC50 in [1] of 10000 nM. This IC50 is about 40-fold higher than that of the molecule before. `OCc1cc(C(O)CNCCCCCCNCC(O)c2ccc(O)c(CO)c2)ccc1O` (configuration not stated): the IC50 in experiment [1] was 7940 nM. As for `OCc1cc(C(O)CNCCc2ccc(NCC(O)c3ccccc3)cc2)ccc1O` (configuration not stated), the IC50 in experiment [1] was 39.8 nM. For the same molecule, the EC50 in experiment [3] was 0.316 nM. In experiment [1], `OCc1cc(C(O)CNCCCCNCC(O)c2ccc(O)c(CO)c2)ccc1O` (configuration not stated) had an IC50 of 10000 nM.

Consider `OCc1cc([C@@H](O)CNCCc2ccc(NC[C@H](O)c3ccccc3)cc2)ccc1O`, for which the Ratio in the experiment filed under Homo sapiens was over 300; in [5], 10. Further, the EC50 in experiment [2] is 251 nM; in experiment [3] it was 0.1 nM; in [4], 1.26 nM. Moreover, the result in the experiment on Cavia porcellus [6] was inactive. For the same molecule, in the experiment on Cavia porcellus [7], the outcome was Active. For the molecule `O=c1ccc2c([C@@H](O)CNCCc3ccc(NC[C@H](O)c4ccccc4)cc3)ccc(O)c2[nH]1`, the EC50 was 0.126 nM in experiment [3] and 1.26 nM in [4]. Besides, the Ratio in [5] worked out at 10. As to `CC(C)CCc1ccc(C(O)CNc2ccc(CCNCC(O)c3ccc(O)c(CO)c3)cc2)cc1` (configuration not stated), the EC50 in experiment [3] is 63.1 nM. Still for that read-out and setting: under `OCc1cc(C(O)CNCCc2ccc(NCC(O)c3ccc4ccccc4c3)cc2)ccc1O` (configuration not stated) stands 50.1 nM.

Consider `O=CNc1cc([C@@H](O)CNCCc2ccc(NC[C@H](O)c3ccccc3)cc2)ccc1O` [MILVETEROL], for which the values for the Ratio (in the experiment listed under Homo sapiens; in [5]) were over 300 and 10, respectively. In addition, the 50% effective concentration (EC50) in experiment [2] is 25.1 nM; in experiment [3] it was 0.0631 nM; in experiment [4], 0.501 nM. In addition, the result with Cavia porcellus [6] and with Cavia porcellus [7] was Active. With `OCc1cc(C(O)CNCCCCCCOCCCCc2ccccc2)ccc1O` (configuration not stated), the result in the experiment on Cavia porcellus [8] was Active. The result in the experiment on Cavia porcellus [6] was inactive.

As to `OCc1cc(C(O)CNCCc2ccc(CCNCC(O)c3ccc(O)c(CO)c3)cc2)ccc1O` (configuration not stated), the IC50 in [1] is 100000 nM.

`COc1ccc(C(O)CNc2ccc(CCNCC(O)c3ccc(O)c(CO)c3)cc2)c(OC)c1` (configuration not stated): in [3], the EC50 was 39.8 nM.

Take `OCc1cc(C(O)CNC2CCC(CC3CCC(NCC(O)c4ccc(O)c(CO)c4)CC3)CC2)ccc1O` (configuration not stated): in experiment [1], the IC50 was 20000 nM. In the case of `OCc1cc(C(O)CNCCc2ccc(NCC(O)c3ccc(F)cc3)cc2)ccc1O` (configuration not stated), in experiment [3], the concentration for a half-maximal effect (EC50) was 2 nM. Same read-out and setting: to `OCc1cc(C(O)CNCCc2ccc(OCC(O)c3ccccc3)cc2)ccc1O` (configuration not stated) belongs 0.398 nM; to `OCc1cc(C(O)CNCCc2ccc(NCC(O)c3ccc(O)cc3)cc2)ccc1O` (configuration not stated), 7.94 nM. In [1], `OCc1cc(C(O)CNCc2cccc(CNCC(O)c3ccc(O)c(CO)c3)c2)ccc1O` (configuration not stated) had an IC50 of 20000 nM. Still for that read-out and setting: under `OCc1cc(C(O)CNCc2ccc(NCC(O)c3ccc(O)c(CO)c3)cc2)ccc1O` (configuration not stated) stands 2000 nM.

For the molecule `Cc1ccc(C(O)CNc2ccc(CCNCC(O)c3ccc(O)c(CO)c3)cc2)cc1` (configuration not stated), the EC50 in [3] is 2.51 nM. Same read-out and setting: under `COc1ccc(OC)c(C(O)CNc2ccc(CCNCC(O)c3ccc(O)c(CO)c3)cc2)c1` (configuration not stated) stands 6.31 nM; under `OCc1cc(C(O)CNCCc2ccc(NCC(O)c3ccc(Cl)cc3)cc2)ccc1O` (configuration not stated), 1.58 nM; under `OCc1cc(C(O)CNCCc2ccc(NCC(O)c3ccc(-c4ccccc4)cc3)cc2)ccc1O` (configuration not stated), 39.8 nM.

Source of the values: ChEMBL document CHEMBL1938358, “A multivalent approach to the discovery of long-acting β(2)-adrenoceptor agonists for the treatment of asthma and COPD” (Bioorg Med Chem Lett, 2012).
